Columns and labels:
[1] = target: MAP kinase-interacting serine/threonine-protein kinase 1 (Homo sapiens) (UniProt Q9BUB5); test: Inhibition of MNK1 (unknown origin) at 10 uM incubated for 30 mins in presence of [gamma-33P]ATP by multidrop micro reagent based assay relative to control
How it was run: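 Single-concentration screen across a panel of 85 protein kinases. Activity is expressed as a percentage of control incubations run without inhibitor.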

[2] = target: SRSF protein kinase 1 (Homo sapiens) (UniProt Q96SB4); test: Inhibition of SRPK1 (unknown origin) at 10 uM incubated for 30 mins in presence of [gamma-33P]ATP by multidrop micro reagent based assay relative to control; values are per cent of control
SRSF protein kinase 1 (Homo sapiens), sequence (Q96SB4 whole entry): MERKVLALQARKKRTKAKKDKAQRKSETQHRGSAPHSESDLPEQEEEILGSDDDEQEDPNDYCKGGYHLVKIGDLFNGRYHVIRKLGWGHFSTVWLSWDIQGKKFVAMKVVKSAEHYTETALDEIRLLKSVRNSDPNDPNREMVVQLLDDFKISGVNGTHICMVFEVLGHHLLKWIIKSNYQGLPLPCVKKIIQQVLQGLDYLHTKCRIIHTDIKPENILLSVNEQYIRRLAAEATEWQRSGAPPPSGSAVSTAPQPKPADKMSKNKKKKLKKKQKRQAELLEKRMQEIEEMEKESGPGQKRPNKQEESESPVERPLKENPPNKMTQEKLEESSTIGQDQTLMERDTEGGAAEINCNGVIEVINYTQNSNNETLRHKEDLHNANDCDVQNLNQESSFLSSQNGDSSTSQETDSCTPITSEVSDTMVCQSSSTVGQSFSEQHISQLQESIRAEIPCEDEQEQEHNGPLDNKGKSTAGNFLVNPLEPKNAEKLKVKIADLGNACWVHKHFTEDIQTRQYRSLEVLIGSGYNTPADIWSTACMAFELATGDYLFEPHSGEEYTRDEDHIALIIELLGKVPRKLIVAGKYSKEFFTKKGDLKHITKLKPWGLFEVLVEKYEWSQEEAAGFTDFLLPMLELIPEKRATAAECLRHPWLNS

[3] = target: Mitogen-activated protein kinase 13 (Homo sapiens) (UniProt O15264); test: Residual activity of p38delta MAPK (unknown origin) at 10 uM incubated for 30 mins in presence of [gamma-33P]ATP by multidrop micro reagent based assay relative to control
Mitogen-activated protein kinase 13 (Homo sapiens), sequence (O15264 whole entry): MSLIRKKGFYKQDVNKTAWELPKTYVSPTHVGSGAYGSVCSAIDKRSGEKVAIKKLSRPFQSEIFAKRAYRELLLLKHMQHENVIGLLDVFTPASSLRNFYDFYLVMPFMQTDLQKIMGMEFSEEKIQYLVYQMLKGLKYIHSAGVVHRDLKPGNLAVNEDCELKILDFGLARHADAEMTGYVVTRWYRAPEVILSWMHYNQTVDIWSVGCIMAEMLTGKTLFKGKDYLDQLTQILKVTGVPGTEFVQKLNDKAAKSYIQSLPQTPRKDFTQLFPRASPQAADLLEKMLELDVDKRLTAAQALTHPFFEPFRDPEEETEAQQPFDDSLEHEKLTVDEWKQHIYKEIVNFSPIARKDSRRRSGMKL

[4] = target: T1, Serine/threonine-protein kinase Nek2 (Homo sapiens) (UniProt P51955); test: Inhibition of NEK2a (unknown origin) at 10 uM incubated for 30 mins in presence of [gamma-33P]ATP by multidrop micro reagent based assay relative to control; values are per cent of control
T1 sequence (whole entry): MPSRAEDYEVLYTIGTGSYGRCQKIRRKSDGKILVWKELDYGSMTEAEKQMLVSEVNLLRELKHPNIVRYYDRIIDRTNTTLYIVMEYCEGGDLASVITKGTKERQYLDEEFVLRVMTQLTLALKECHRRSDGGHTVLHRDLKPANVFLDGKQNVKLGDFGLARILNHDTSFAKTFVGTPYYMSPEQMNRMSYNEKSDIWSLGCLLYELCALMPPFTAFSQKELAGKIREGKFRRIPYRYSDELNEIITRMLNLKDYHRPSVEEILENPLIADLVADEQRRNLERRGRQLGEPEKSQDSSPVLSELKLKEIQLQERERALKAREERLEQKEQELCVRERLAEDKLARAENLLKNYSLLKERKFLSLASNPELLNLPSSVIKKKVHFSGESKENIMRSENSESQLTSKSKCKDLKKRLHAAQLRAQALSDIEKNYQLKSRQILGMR

[5] = target: Calcium/calmodulin-dependent protein kinase type 1 (Homo sapiens) (UniProt Q14012); test: Inhibition of CaMK1 (unknown origin) at 10 uM incubated for 30 mins in presence of [gamma-33P]ATP by multidrop micro reagent based assay relative to control; values are per cent of control
Calcium/calmodulin-dependent protein kinase type 1 (Homo sapiens), sequence (Q14012 whole entry, looked up): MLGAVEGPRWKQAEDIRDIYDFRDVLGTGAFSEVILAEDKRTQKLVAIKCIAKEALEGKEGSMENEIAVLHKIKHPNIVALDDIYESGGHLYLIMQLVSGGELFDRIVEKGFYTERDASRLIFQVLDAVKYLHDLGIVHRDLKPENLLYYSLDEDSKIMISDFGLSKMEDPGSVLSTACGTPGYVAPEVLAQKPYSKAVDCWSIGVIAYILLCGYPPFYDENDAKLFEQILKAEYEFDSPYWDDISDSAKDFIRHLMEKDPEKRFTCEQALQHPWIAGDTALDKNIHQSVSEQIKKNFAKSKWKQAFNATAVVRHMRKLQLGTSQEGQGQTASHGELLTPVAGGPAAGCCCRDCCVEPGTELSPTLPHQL

[6] = target: Mitogen-activated protein kinase 9 (Homo sapiens) (UniProt P45984); test: Inhibition of JNK2 (unknown origin) at 10 uM incubated for 30 mins in presence of [gamma-33P]ATP by multidrop micro reagent based assay relative to control; values are per cent of control
Mitogen-activated protein kinase 9 (Homo sapiens), sequence (P45984 whole entry, looked up): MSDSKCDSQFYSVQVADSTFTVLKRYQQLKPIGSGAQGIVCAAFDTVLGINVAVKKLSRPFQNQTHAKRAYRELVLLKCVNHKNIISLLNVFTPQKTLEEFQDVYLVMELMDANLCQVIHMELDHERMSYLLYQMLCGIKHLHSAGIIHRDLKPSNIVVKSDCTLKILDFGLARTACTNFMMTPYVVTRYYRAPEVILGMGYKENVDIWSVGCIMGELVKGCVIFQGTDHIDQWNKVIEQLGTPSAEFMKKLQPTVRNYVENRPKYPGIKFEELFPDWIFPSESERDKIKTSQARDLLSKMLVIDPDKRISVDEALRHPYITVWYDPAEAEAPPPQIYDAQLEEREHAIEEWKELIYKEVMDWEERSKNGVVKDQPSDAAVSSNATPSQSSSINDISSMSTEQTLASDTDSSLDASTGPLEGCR

[7] = target: T2, Mitogen-activated protein kinase 15 (Homo sapiens) (UniProt Q8TD08); test: Inhibition of ERK8 (unknown origin) at 10 uM incubated for 30 mins in presence of [gamma-33P]ATP by multidrop micro reagent based assay relative to control
T2 sequence (whole entry): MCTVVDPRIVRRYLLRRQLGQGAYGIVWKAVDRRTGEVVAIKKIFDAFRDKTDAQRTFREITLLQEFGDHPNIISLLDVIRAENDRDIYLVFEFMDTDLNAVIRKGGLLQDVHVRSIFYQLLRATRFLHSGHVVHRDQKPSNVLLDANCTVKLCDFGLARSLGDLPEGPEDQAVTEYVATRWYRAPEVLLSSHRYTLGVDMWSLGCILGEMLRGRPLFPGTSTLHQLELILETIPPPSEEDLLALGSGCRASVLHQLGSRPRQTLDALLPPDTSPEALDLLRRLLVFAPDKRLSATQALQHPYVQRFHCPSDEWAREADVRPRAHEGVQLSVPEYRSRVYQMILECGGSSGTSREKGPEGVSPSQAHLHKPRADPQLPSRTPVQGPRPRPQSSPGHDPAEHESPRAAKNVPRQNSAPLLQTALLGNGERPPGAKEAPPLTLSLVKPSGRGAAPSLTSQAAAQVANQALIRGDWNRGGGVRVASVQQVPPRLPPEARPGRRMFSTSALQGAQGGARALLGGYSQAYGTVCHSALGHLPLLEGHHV

[8] = target: T3, Ephrin type-B receptor 3 (Homo sapiens) (UniProt P54753); test: Inhibition of EPH-B3 (unknown origin) at 1 uM incubated for 30 mins in presence of [gamma-33P]ATP by multidrop micro reagent based assay relative to control
T3 sequence (whole entry): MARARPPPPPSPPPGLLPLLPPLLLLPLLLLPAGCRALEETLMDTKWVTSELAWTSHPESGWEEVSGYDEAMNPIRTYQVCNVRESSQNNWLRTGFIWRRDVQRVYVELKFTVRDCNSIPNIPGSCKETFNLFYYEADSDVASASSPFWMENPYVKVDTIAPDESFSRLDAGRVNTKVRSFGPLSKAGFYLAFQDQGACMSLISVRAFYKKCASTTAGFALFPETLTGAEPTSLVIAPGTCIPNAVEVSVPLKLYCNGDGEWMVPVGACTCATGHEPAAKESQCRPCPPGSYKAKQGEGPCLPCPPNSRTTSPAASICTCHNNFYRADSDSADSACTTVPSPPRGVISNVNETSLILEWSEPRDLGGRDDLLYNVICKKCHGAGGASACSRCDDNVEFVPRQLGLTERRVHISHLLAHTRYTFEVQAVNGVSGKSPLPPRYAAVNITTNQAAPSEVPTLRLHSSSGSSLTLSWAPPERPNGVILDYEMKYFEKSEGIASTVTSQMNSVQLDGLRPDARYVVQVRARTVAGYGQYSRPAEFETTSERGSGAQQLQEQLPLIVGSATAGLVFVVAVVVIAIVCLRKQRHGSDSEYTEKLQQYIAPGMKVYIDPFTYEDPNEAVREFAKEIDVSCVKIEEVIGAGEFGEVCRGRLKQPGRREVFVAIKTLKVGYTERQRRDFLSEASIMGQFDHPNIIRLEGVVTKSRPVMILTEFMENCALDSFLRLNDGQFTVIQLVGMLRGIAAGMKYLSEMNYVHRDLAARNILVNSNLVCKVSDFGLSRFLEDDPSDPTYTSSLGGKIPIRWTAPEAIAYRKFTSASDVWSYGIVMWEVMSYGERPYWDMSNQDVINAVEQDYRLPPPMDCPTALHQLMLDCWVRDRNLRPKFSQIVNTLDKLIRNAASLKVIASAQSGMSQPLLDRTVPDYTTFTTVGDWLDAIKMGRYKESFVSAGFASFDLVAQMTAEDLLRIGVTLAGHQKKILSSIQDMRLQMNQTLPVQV

[9] = target: Leucine-rich repeat serine/threonine-protein kinase 2 (Homo sapiens, UniProt Q5S007, A2016T/G2019S); test: Inhibition of GST-tagged LRRK2 G2019S/A2016T mutant (1326 to 2527 residues) (unknown origin) in presence of ATP
Leucine-rich repeat serine/threonine-protein kinase 2, sequence (Q5S007 whole entry A2016T/G2019S, the tested form may be a part): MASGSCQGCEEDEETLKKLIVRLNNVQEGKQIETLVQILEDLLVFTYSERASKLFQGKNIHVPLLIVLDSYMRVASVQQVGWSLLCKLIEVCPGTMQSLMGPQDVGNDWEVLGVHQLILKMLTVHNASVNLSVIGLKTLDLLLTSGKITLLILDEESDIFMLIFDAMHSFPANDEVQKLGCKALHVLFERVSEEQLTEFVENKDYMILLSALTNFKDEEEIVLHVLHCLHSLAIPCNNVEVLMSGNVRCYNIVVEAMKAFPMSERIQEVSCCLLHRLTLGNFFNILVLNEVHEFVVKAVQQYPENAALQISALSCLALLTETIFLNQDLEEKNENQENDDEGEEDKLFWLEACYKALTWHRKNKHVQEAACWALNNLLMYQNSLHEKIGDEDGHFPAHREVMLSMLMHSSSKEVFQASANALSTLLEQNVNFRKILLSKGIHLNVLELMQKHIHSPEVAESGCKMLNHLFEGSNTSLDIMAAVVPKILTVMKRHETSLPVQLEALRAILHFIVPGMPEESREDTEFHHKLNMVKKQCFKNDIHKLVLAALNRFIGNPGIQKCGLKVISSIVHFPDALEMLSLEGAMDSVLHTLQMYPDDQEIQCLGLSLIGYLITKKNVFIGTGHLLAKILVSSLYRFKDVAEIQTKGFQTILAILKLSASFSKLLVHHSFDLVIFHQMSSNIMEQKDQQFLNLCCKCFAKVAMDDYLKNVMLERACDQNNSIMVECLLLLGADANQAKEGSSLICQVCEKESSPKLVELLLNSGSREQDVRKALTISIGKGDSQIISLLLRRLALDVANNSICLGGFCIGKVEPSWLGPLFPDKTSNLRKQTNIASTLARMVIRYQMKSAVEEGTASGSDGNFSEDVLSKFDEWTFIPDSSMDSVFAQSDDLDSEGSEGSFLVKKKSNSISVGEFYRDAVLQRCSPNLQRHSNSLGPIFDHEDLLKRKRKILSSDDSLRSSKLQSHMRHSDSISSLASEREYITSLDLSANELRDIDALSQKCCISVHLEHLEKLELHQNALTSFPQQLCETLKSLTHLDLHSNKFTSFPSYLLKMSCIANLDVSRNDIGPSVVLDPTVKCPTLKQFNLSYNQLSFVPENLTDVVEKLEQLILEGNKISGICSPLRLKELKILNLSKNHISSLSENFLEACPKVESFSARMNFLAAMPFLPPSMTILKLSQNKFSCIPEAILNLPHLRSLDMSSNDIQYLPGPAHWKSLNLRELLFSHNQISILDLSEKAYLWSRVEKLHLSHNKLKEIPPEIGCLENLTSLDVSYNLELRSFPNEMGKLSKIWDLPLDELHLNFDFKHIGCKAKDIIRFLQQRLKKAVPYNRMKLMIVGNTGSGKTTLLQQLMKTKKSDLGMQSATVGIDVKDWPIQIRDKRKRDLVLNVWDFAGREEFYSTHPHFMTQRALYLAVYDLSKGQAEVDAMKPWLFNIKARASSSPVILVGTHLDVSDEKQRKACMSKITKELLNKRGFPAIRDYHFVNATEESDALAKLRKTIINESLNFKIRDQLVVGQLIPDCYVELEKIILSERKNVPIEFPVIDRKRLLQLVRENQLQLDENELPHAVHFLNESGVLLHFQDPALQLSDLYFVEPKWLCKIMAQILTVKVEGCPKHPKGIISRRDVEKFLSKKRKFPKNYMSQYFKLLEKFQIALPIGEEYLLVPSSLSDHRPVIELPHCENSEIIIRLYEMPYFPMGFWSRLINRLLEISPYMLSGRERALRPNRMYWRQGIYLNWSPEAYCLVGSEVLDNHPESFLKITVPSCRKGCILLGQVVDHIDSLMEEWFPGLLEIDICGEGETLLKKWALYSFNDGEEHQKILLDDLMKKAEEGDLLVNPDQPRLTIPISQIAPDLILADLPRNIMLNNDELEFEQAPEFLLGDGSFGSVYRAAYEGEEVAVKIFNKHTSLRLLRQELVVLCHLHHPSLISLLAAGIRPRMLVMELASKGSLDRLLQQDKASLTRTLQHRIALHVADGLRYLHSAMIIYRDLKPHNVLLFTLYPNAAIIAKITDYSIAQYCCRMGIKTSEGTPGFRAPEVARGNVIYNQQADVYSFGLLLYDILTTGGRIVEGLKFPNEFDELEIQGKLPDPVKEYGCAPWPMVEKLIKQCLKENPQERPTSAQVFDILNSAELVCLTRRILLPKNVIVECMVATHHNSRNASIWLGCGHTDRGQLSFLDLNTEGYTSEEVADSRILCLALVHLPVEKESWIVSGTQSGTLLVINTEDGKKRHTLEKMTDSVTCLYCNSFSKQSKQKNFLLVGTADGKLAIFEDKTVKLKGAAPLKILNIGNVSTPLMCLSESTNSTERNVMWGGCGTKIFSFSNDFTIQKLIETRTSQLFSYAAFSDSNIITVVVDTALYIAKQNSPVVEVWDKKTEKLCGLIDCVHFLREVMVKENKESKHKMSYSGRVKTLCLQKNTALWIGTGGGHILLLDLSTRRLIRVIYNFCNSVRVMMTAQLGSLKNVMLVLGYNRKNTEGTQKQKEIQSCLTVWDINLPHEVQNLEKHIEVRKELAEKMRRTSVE

MAP kinase-interacting serine/threonine-protein kinase 1 (Homo sapiens), sequence (Q9BUB5 whole entry, looked up): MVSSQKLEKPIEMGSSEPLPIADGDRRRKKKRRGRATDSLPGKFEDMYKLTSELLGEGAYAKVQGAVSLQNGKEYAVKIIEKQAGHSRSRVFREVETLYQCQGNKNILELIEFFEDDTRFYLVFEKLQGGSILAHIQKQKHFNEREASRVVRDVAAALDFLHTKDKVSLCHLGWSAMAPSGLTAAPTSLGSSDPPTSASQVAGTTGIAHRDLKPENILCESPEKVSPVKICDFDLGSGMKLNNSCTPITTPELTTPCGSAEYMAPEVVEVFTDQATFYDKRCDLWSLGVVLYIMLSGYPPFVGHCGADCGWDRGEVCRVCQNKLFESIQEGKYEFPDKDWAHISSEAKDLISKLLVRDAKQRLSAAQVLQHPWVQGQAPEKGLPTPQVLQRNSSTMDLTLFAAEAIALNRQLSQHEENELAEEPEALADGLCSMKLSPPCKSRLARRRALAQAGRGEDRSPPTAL

C[C@@H](N)[C@H]1CC[C@H](C(=O)Nc2ccncc2)CC1
inhibition [1]: 20%
residual activity [2]: 65%
residual activity [3]: 86%
residual activity [4]: 104%
residual activity [5]: 85%
residual activity [6]: 96%

O=S(=O)(c1cccc2cnccc12)N1CCCNCC1 [FASUDIL]
inhibition [7]: 68%
residual activity [5]: 109%

Cc1cncc2cccc(S(=O)(=O)N3CCCNC[C@@H]3C)c12
inhibition [8]: 69%
IC50 [9]: 3.3 µM

CC1=C(C(=O)Nc2cc3cn[nH]c3cc2F)C(c2ccc(C(F)(F)F)cc2)CC(=O)N1 (stereo unspecified)
inhibition [8]: 87%

— ChEMBL document CHEMBL5705888, “Substrate specificity and inhibitors of LRRK2, a protein kinase mutated in Parkinson's disease” (Biochem J, 2009)
